Data set [1] can be described thus: folding enthalpy; higher = less favourable; fluorescence melt of hairpins on a sequencing array, two-state fit. Conditions: sodium 0.088 M. A digest of the protocol:
(§1)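 Cy3 signals were normalised both to pre-quench Cy3 and to control constructs. They came from library hairpins carrying annealed Cy3 and quencher oligos on a sequenced MiSeq flow cell, imaged in 50 mM Na-HEPES pH 8.0, 25 mM NaCl, in 2.5 °C steps up to 60 °C. Bootstrapped two-state fits gave melting temperature and folding enthalpy, and four replicates were combined by inverse variance. Fitted temperatures were then raised by 9.35 °C to match UV melts.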

The nature of data set [2]: melting temperature; fluorescence melt of hairpins on a sequencing array, two-state fit, raised by 9.35 °C to match UV melts. Conditions: sodium 0.088 M. A digest of the protocol:
as §1

As to GCACGCGAAAGCGGGTGC ((((((....)))..))), the folding enthalpy in data set [1] is -17.4 kcal/mol. Besides, in data set [2], the Tm is 66.1 °C.

Regarding GTAGGTGGAAACGCCTAC (((((.(....).))))), the folding enthalpy in data set [1] was -32.8 kcal/mol. Besides, in data set [2], the Tm was determined as 51.9 °C.

Regarding GTTCTCACGAAAGTGAAC (((..(((....)))))), in data set [1], the folding enthalpy is -10.9 kcal/mol. For the same sequence, the Tm in data set [2] worked out at 31.6 °C.

With GGCTACGAAAGTATTGCC ((((((....)))..))), the folding enthalpy in data set [1] was -20.1 kcal/mol. In addition, the Tm in data set [2] was found to be 44.1 °C.

GCCCAGCGAAAGCTACGC ((..(((....)))..)): the folding enthalpy in data set [1] was -5.73 kcal/mol. Also, in data set [2], the Tm came out at 30.2 °C.

For GCGTCGCGAAAGCGCTGC ((..(((....)))..)), the folding enthalpy in data set [1] was -16.3 kcal/mol. Also, the Tm in data set [2] was found to be 50.2 °C.

As to GATGCCGGAAACGGTGTC ((..(((....)))..)), in data set [1], the folding enthalpy is -24.3 kcal/mol. Besides, the Tm in data set [2] stood at 47.8 °C.

For the sequence GCTACCGAAAGGTGAAGC ((((((....)))..))), in data set [1], the folding enthalpy is -19 kcal/mol. The Tm in data set [2] was determined as 42 °C.

Consider GATCTTGGCAAAGATC ((((((....)))))), for which, in data set [1], the folding enthalpy was -38.9 kcal/mol. The Tm in data set [2] came to 53.2 °C.

For the sequence GATCGTGGGAACGATC ((((((....)))))), in data set [1], the folding enthalpy was -38.5 kcal/mol. The Tm in data set [2] was 61 °C.

Regarding GGCGAGGGAAACCTCGTC (.(((((....))))).), the folding enthalpy in data set [1] was -36.4 kcal/mol. In data set [2], the Tm was 60.8 °C.

In the case of GTGGTTGGAAACGACTAC ((.((.(....).)).)), the folding enthalpy in data set [1] was -25.7 kcal/mol. For the same sequence, in data set [2], the Tm stood at 41.8 °C.

As for GATCGTCTCCACGATC ((((((....)))))), the folding enthalpy in data set [1] is -38.1 kcal/mol. Besides, the Tm in data set [2] came out at 53.7 °C.

For the sequence GTCAAGTCGAAAGACGAC (((..(((....)))))), the folding enthalpy in data set [1] was -15.4 kcal/mol. The Tm in data set [2] was 41.9 °C.

As to GTGGGCGAAAGCCAACAC ((((((....)))..))), the folding enthalpy in data set [1] is -15 kcal/mol. For the same sequence, in data set [2], the Tm was found to be 53.5 °C.

GGCGTCGAAAGACTCGCC ((((((....)))..))): in data set [1], the folding enthalpy was -20.6 kcal/mol. In data set [2], the Tm worked out at 50.1 °C.

As to GATCACTTGGTGATC ((((((...)))))), in data set [1], the folding enthalpy is -37.5 kcal/mol. Besides, the Tm in data set [2] is 59.1 °C.

In the case of GGAACAGGAAACTATTCC ((((.((....)).)))), the folding enthalpy in data set [1] was -13.4 kcal/mol. For the same sequence, the Tm in data set [2] is 24.7 °C.

For GGTGCAGGAAACTGCATC (.(((((....))))).), in data set [1], the folding enthalpy was -22.4 kcal/mol. Also, the Tm in data set [2] was 53 °C.

Turning to GATCCCCTTGGGATC ((((((...)))))), in data set [1], the folding enthalpy was -37.4 kcal/mol. In addition, the Tm in data set [2] was found to be 63.6 °C.

Take GCGCGGCGAAAGCAGGGC ((.(.((....)).).)): in data set [1], the folding enthalpy was -19.8 kcal/mol. Besides, the Tm in data set [2] is 63.2 °C.

For GATCAAACTTTGATC ((((((...)))))), the folding enthalpy in data set [1] is -31.6 kcal/mol. Moreover, the Tm in data set [2] was found to be 41.9 °C.

Consider GCAATCGAAAGATGATGC ((((((....)))..))), for which the folding enthalpy in data set [1] was -18.6 kcal/mol. Besides, in data set [2], the Tm turned out to be 32.5 °C.

Consider GAAACTGGAAACAGTCTC ((.((((....)))).)), for which the folding enthalpy in data set [1] was -15.5 kcal/mol. Also, in data set [2], the Tm is 28 °C.

GTGTTCGGAAACGGACAC ((((.((....)).)))): the folding enthalpy in data set [1] is -44.6 kcal/mol. The Tm in data set [2] was 55 °C.

Turning to GCGTGGACGAAAGTCCGC (((..(((....)))))), in data set [1], the folding enthalpy is -11.3 kcal/mol. Besides, the Tm in data set [2] was 52.8 °C.

Take GCTCACGGAAACGTGGGC ((.((((....)))).)): in data set [1], the folding enthalpy was -47.8 kcal/mol. The Tm in data set [2] was 59.6 °C.

With GCATAGCGAAAGCTACGC ((.((((....)))).)), in data set [1], the folding enthalpy was -20.3 kcal/mol. Besides, the Tm in data set [2] stood at 52.9 °C.

Turning to GATCGTCGCCACGATC ((((((....)))))), the folding enthalpy in data set [1] was -42.1 kcal/mol. Besides, the Tm in data set [2] came to 53.8 °C.

In the case of GCCTCGGGAAACCAAGGC ((((.((....)).)))), in data set [1], the folding enthalpy was -34.9 kcal/mol. Also, the Tm in data set [2] was 47.6 °C.
